Data as given in ChEMBL document CHEMBL2331552, “Identification of RO4597014, a Glucokinase Activator Studied in the Clinic for the Treatment of Type 2 Diabetes” (ACS Med Chem Lett, 2013).
Values after ≈ are worked out from the molar mass of the structure shown. Each block holds one compound with its values, some of them ahead of it.

Assays:
[1] = target: T1, Hexokinase-4 (Homo sapiens) (UniProt P35557); assay: Activation of glucokinase (unknown origin) using glucose as substrate assessed as stimulation concentration required to achieve 150% activity relative to control
T1 sequence (whole entry): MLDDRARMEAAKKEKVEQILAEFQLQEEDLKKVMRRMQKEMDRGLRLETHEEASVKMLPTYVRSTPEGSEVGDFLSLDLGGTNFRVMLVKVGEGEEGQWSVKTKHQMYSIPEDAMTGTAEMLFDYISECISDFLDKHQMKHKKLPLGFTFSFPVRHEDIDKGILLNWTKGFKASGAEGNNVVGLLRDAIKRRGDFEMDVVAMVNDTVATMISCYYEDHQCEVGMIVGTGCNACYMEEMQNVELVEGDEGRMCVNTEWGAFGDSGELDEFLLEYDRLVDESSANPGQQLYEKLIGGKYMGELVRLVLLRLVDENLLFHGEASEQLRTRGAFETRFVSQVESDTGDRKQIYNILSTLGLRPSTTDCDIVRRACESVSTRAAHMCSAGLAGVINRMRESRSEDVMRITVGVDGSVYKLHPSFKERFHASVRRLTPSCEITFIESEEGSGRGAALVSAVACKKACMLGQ
In short: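 Read-out is the compound concentration giving GK activity 150% of control (SC1.5). Values are means of at least three independent assays. Assay CV averaged 15%.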

Mus musculus [2] = assay: Antidiabetic activity in C57Bl/6J mouse assessed as change in blood glucose level at 50 mg/kg, po after 4 hrs relative to vehicle-treated control; format: functional
In short: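 C57Bl/6J mice, 2 months old, n = 6 per group, fasted 2 h, received 50 mg/kg orally or vehicle. Blood was sampled at 2, 4, 6 and 8 h after dosing. The recorded value is % blood glucose change versus vehicle at 4 h.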

hERG (KCNH2) = hERG (KCNH2) (Homo sapiens, UniProt Q12809); assay: Inhibition of human ERG channel at 10 uM by patch clamp method
[3] = Metabolic stability in human hepatocytes after 3 hrs by LC-MS/MS analysis; format: ADME, cell-based, Hepatocyte; details: read-out: Stability
[4] = Volume of distribution at steady state in C57Bl/6J mouse at 10 mg/kg, iv; format: ADME, organism-based; set-up: dose 10 mg/kg, route intravenous; details: in vivo, read-out: Vdss
[5] = Oral bioavailability in C57Bl/6J mouse at 30 mg/kg; format: ADME, organism-based; details: in vivo
[6] = Solubility of the compound at pH 7.4; format: physicochemical; details: buffer
[7] = AUC (0 to infinity) in dog at 10 mg/kg, iv; format: ADME, organism-based, Canis lupus familiaris; set-up: time infinity, dose 10 mg/kg, route intravenous; details: plasma
[8] = target: Voltage-gated inwardly rectifying potassium channel KCNH2 (Homo sapiens, UniProt Q12809); assay: Inhibition of human ERG channel
In short: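 hERG potassium channel current was measured by patch clamp at varied concentrations. IC50 was taken from the concentration-dependent inhibition.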

[9] = Cmax in C57Bl/6J mouse at 30 mg/kg, po; format: ADME, organism-based; set-up: dose 30 mg/kg, route oral; details: in vivo
[10] = AUC (0 to infinity) in C57Bl/6J mouse at 30 mg/kg, po; format: ADME, organism-based; set-up: time infinity, dose 30 mg/kg, route oral; details: plasma
[11] = Tmax in C57Bl/6J mouse at 30 mg/kg, po; format: ADME, organism-based; set-up: dose 30 mg/kg, route oral; details: in vivo
[12] = Dissociation constant, pKa of the compound; format: physicochemical
[13] = AUC (0 to infinity) in C57Bl/6J mouse at 10 mg/kg, iv; format: ADME, organism-based; set-up: time infinity, dose 10 mg/kg, route intravenous; details: plasma
[14] = Oral bioavailability in dog at 30 mg/kg; format: ADME, organism-based, Canis lupus familiaris; details: in vivo
Mus musculus [15] = assay: Antidiabetic activity in po dosed diet induced obese C57Bl/6J mouse assessed as reduction in blood glucose level after 2 to 4 hrs; format: functional
In short: (§1)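 Diet-induced obese C57Bl/6J mice were used: 6 months old, on high-fat diet for 4 months, n = 9 per dose. Oral doses were 7.5, 15 and 30 mg/kg. Basal blood glucose lowering was read at 2 and 4 h post-dose.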

[16] = Cmax in dog at 30 mg/kg, po; format: ADME, organism-based, Canis lupus familiaris; set-up: dose 30 mg/kg, route oral; details: in vivo
[17] = Inhibition of cytochrome P450 (unknown origin); format: ADME, Homo sapiens
In short: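 IC50 was measured against 7 CYP isoforms.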

[18] = Tmax in dog at 30 mg/kg, po; format: ADME, organism-based, Canis lupus familiaris; set-up: dose 30 mg/kg, route oral; details: in vivo
[19] = Apparent permeability of the compound across human Caco2 cells; format: ADME, cell-based; details: Caco-2
Liver microsomes = assay: Covalent binding to human liver microsomes after 30 mins in presence of NADPH per mg of protein; format: ADME, Microsome; details: 0.5 h
In short: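 Covalent binding to human liver microsomes was measured with NADPH over 30 min. It is expressed per mg protein.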

[20] = Clearance in dog at 10 mg/kg, iv; format: ADME, organism-based, Canis lupus familiaris; set-up: dose 10 mg/kg, route intravenous; details: in vivo
[21] = Volume of distribution at steady state in dog at 10 mg/kg, iv; format: ADME, organism-based, Canis lupus familiaris; set-up: dose 10 mg/kg, route intravenous; details: in vivo, read-out: Vdss
Mus musculus [22] = assay: Antidiabetic activity in diet induced obese C57Bl/6J mouse assessed as reduction in blood glucose level at 15 mg/kg, po after 2 to 4 hrs; format: functional; set-up: scale not given: the % may be the effect or the level left; in short: as §1
Mus musculus [23] = assay: Antidiabetic activity in diet induced obese C57Bl/6J mouse assessed as reduction in blood glucose level at 30 mg/kg, po after 2 to 4 hrs; format: functional; set-up: scale not given: the % may be the effect or the level left; in short: as §1
[24] = Clearance in C57Bl/6J mouse at 10 mg/kg, iv; format: ADME, organism-based; set-up: dose 10 mg/kg, route intravenous; details: in vivo
[25] = target: T1, Hexokinase-4 (Homo sapiens); assay: Activation of human recombinant glucokinase using glucose as substrate
In short: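 Recombinant human GK was run across a range of glucose concentrations with varied activator levels. Vmax and the glucose SC0.5 (concentration reaching half Vmax) were derived.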

[26] = Lipophilicity, log D of the compound at pH 7.4; format: physicochemical; details: buffer
Mus musculus [27] = assay: Antidiabetic activity in po dosed diet induced obese C57Bl/6J mouse assessed as lowering blood glucose level; format: functional, organism-based
In short: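 Diet-induced obese C57Bl/6J mice were used: 6 months old, 4 months on high-fat diet, n = 9 per dose. Oral doses were 7.5, 15 and 30 mg/kg, with glucose followed at 2 and 4 h post-dose. The dose giving 25% glucose lowering (ED25) was reported.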

[28] = AUC (0 to infinity) in dog at 30 mg/kg, po; format: ADME, organism-based, Canis lupus familiaris; set-up: time infinity, dose 30 mg/kg, route oral; details: plasma
[29] = Fraction unbound in human plasma; format: ADME, cell-free

Chain of hERG (KCNH2) (Q12809 whole entry): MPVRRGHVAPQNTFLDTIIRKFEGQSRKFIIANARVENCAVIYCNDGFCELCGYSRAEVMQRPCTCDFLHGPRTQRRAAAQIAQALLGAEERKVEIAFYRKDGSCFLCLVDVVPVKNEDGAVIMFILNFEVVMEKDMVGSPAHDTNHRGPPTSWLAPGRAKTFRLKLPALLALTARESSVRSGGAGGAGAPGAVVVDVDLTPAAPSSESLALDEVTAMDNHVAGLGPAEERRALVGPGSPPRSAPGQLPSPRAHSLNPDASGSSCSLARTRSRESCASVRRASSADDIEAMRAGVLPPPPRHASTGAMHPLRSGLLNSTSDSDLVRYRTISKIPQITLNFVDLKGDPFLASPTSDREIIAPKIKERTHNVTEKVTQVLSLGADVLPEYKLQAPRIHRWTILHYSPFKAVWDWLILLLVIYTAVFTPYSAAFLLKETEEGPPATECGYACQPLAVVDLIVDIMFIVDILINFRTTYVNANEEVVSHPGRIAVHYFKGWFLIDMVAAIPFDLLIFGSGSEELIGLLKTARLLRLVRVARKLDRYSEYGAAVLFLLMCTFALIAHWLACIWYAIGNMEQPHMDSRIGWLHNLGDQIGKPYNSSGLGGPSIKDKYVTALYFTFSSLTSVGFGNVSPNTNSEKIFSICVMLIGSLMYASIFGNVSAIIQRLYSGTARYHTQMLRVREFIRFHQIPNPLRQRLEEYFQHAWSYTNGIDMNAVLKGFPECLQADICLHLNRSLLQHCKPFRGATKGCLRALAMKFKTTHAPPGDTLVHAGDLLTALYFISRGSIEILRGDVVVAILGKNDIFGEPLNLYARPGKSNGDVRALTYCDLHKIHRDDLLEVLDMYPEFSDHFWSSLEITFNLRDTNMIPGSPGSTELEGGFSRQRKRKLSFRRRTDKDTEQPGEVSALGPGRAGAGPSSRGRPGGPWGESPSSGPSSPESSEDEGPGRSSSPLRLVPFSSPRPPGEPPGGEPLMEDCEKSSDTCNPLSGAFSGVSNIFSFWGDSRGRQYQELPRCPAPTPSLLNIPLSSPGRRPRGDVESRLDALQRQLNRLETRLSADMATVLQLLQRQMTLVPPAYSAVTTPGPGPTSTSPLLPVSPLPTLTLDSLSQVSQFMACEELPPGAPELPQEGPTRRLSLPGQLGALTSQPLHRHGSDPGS
Chain of Voltage-gated inwardly rectifying potassium channel KCNH2 (Q12809 whole entry): as above

Activity [1]: 0.31 µM
SMILES: CC(C)(O)[C@@H](O)c1cnc(NC(=O)[C@H](CC2CCCC2)c2ccc(S(C)(=O)=O)c(Cl)c2)cn1
Activity (Mus musculus [2]): -44%

Activity [1]: 0.059 µM
SMILES: C/C(=N/O)c1cnc(NC(=O)[C@H](CC2CCCC2)c2ccc(S(C)(=O)=O)c(Cl)c2)cn1
inhibition at 10 µM (hERG (KCNH2)): 73%
Activity (Mus musculus [2]): -43%

Activity [1]: 0.037 µM
SMILES: CS(=O)(=O)c1ccc([C@@H](CC2CCCC2)C(=O)Nc2cnc(/C(N)=N\O)cn2)cc1Cl
inhibition at 10 µM (hERG (KCNH2)): 50%
Activity (Mus musculus [2]): -53%

Activity [1]: 0.022 µM
SMILES: CS(=O)(=O)c1ccc([C@@H](CC2CCCC2)C(=O)Nc2cnc(C#CCO)cn2)cc1Cl
inhibition at 10 µM (hERG (KCNH2)): 46%
Activity (Mus musculus [2]): -46%

Activity [1]: 0.4 µM
SMILES: C[S+]([O-])c1cnc(NC(=O)[C@H](CC2CCCC2)c2ccc(S(C)(=O)=O)c(Cl)c2)cn1 (stereo not given in full)
inhibition at 10 µM (hERG (KCNH2)): 27%
Activity (Mus musculus [2]): -26%

Activity [1]: 0.11 µM
SMILES: CN(C)CC#Cc1cnc(NC(=O)[C@H](CC2CCCC2)c2ccc(S(C)(=O)=O)c(Cl)c2)cn1
inhibition at 10 µM (hERG (KCNH2)): 86%
Activity (Mus musculus [2]): -46%

Activity [1]: 1.9 µM
SMILES: COc1cc(C(CC2CCCC2)C(=O)Nc2cnccn2)ccc1S(C)(=O)=O (stereo not given)
inhibition at 10 µM (hERG (KCNH2)): 36%

Activity [1]: 1.4 µM
SMILES: CS(=O)(=O)c1ccc(C(CC2CCOCC2)C(=O)Nc2cnccn2)cc1Cl (stereo not given)
inhibition at 10 µM (hERG (KCNH2)): 8.1%
Activity (Mus musculus [2]): -5.6%

Activity [1]: 0.3 µM
SMILES: CS(=O)(=O)c1ccc([C@@H](CC2CCCC2)C(=O)Nc2cnc(OC[C@@H](O)CO)cn2)cc1Cl
Activity (Mus musculus [2]): -29%

Activity [1]: 3.6 µM
SMILES: CS(=O)(=O)c1ccc(C(CC2CCOC2)C(=O)Nc2cnccn2)cc1Cl (stereo not given)

Activity [1]: 0.075 µM
SMILES: CS(=O)(=O)c1ccc([C@@H](CC2CCCC2)C(=O)Nc2cnc(C#CC3(O)CCOCC3)cn2)cc1Cl
Activity (Mus musculus [2]): -45%

Activity [1]: 0.056 µM
SMILES: CC(C)(O)C#Cc1cnc(NC(=O)[C@H](CC2CCCC2)c2ccc(S(C)(=O)=O)c(Cl)c2)cn1
Activity (Mus musculus [2]): -48%

Activity [1]: 0.14 µM
SMILES: COCC#Cc1cnc(NC(=O)[C@H](CC2CCCC2)c2ccc(S(C)(=O)=O)c(Cl)c2)cn1
inhibition at 10 µM (hERG (KCNH2)): 53%
Activity (Mus musculus [2]): -49%

Activity [1]: 0.054 µM
SMILES: CSc1cnc(NC(=O)[C@H](CC2CCCC2)c2ccc(S(C)(=O)=O)c(Cl)c2)cn1
Activity (Mus musculus [2]): -26%

Activity [1]: 0.19 µM
SMILES: CS(=O)(=O)c1ccc([C@@H](CC2CCCC2)C(=O)Nc2cnc(OC[C@H](O)CO)cn2)cc1Cl
Activity (Mus musculus [2]): -38%

Activity [1]: 0.11 µM
SMILES: CS(=O)(=O)c1ccc([C@@H](CC2CCCC2)C(=O)Nc2cnccn2)cc1Cl
Activity (Mus musculus [2]): -53%

Activity [1]: 0.26 µM
SMILES: CS(=O)(=O)Cc1cnc(NC(=O)[C@H](CC2CCCC2)c2ccc(S(C)(=O)=O)c(Cl)c2)cn1
Activity (Mus musculus [2]): -39%

Activity [1]: 0.41 µM
SMILES: CS(=O)(=O)c1ccc([C@@H](CC2CCCC2)C(=O)Nc2cnc(C(=O)NO)cn2)cc1Cl
inhibition at 10 µM (hERG (KCNH2)): 37%
Activity (Mus musculus [2]): -14%

Activity [1]: 1.1 µM
SMILES: CS(=O)(=O)c1ccc([C@@H](CC2CCCC2)C(=O)Nc2cnc([C@@H](O)CO)cn2)cc1Cl
inhibition at 10 µM (hERG (KCNH2)): 21%
Activity (Mus musculus [2]): -35%

remaining at 3 h [3]: 95%
Vd [4]: 1.44 L/kg
bioavailability [5]: 50.3%
solubility [6]: 170 µg/mL (≈ 363 µM)
AUC(0-inf) [7]: 21600 ng·h/mL
Activity [1]: 0.26 µM
Cmax [9]: 1310 ng/mL
AUC(0-inf) [10]: 12100 ng·h/mL
Tmax [11]: 4 h
pKa [12]: 11.4
AUC(0-inf) [13]: 8010 ng·h/mL
bioavailability [14]: 84%
Cmax [16]: 3790 ng/mL
IC50 [17]: > 30 µM
Tmax [18]: 7.3 h
Papp [19]: 3.36 ×10⁻⁶ cm/s
Activity (Liver microsomes): 33 pmol
clearance [20]: 8 mL/min/kg
Vd [21]: 1.69 L/kg
clearance [24]: 20.8 mL/min/kg
Activity [25]: Dose-dependent effect
logD [26]: 2.7
AUC(0-inf) [28]: 54500 ng·h/mL
fraction unbound [29]: 0.1
SMILES: CS(=O)(=O)c1ccc([C@@H](CC2CCCC2)C(=O)Nc2cnc([C@H](O)CO)cn2)cc1Cl
IC50 [8]: 70 µM
ED25 (Mus musculus [15]): 10 mg/kg
inhibition at 10 µM (hERG (KCNH2)): 22%
Activity (Mus musculus [22]): 32%
Activity (Mus musculus [23]): 45%
Activity (Mus musculus [2]): -44%
Activity (Mus musculus [27]): Dose-dependent effect

Activity [1]: 0.13 µM
SMILES: CS(=O)(=O)c1ccc([C@@H](CC2CCCC2)C(=O)Nc2cnc(CCC3(O)CCOCC3)cn2)cc1Cl
inhibition at 10 µM (hERG (KCNH2)): 40%
Activity (Mus musculus [2]): -43%
